Assay outcomes from PubChem BioAssay.
CAL PDZ FP-1: CAL PDZ (human) peptide binding inhibition; purified CAL PDZ, TMR-peptide fluorescence polarization, 1 h; inhibition, % at 24.9 µM; 0.92% of 300,000 active; AID 602252;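 active = mean inhibition of at least 30% with at least half of replicates also reaching 30%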;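 note: 0% = DMSO neutral control and 100% = excess unlabeled competitor peptide PRC23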
DYRK1A inh: blocks rat Dyrk1A kinase activity; Q63470; ADP-Glo luminescence, NFATc1 peptide; inhibition, % at 12.5 µM; 0.43% of 310,000 active; AID 504441; in the data active = inhibition above about 50%;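 note: plate controls were vehicle with enzyme for no effect and no enzyme for full effect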
ARNT TACC3 PPI: ARNT/TACC3 interaction disruption; Q9Y6A5; AlphaScreen His-ARNT PAS-B/GST-TACC3 binding, luminescence; TACC3 fragment carries E629A point mutation; inhibition, % at 9.99 µM; 0.66% of 390,000 active;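 active = mean inhibition of replicates at least 50% and at least half of replicates each reaching 50%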;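 note: 0% = complete ARNT plus TACC3 wells and 100% = ARNT alone without TACC3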
CAL PDZ FP-2: blocks peptide binding to human CAL PDZ domain; Q9HD26; purified CAL PDZ, TMR-peptide fluorescence polarization, 1 h; inhibition, % at 20 µM; 0.02% of 330,000 active;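 active = highest replicate inhibition of at least 40%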;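 note: plate controls were DMSO neutral control wells for no effect and unlabeled competitor peptide control wells for full effect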
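Material: tagged CAL PDZ protein CerCALP, purified; buffer or medium: sodium phosphate/NaCl buffer pH 7.4 with TCEP, IgG, Thesit; also added: fluorescent TMR peptide probe; schedule: 1 h incubation at room temperature before polarization reading; technique: fluorescence polarization from S- and P-plane intensities, G-factor corrected; control set: unlabelled peptide and DMSO controls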
Numbers without * were called inactive. The list is not random: actives were taken first. Their share in the collection is about 1.4%.

What do the screens show for `CCCCn1c(N)c(N(CCOC)C(=O)c2cnc(C)cn2)c(=O)[nH]c1=O`?
CAL PDZ FP-1: 38*; DYRK1A inh: 16; ARNT TACC3 PPI: -1; CAL PDZ FP-2: -2

What do the screens show for `O=c1c2ccccc2nc(SCc2ccccc2F)n1C1CCCC1`?
CAL PDZ FP-1: 10; DYRK1A inh: -1; ARNT TACC3 PPI: 47*; CAL PDZ FP-2: -1

Results for COc1cccc(CNc2nc3ccccc3n2C)c1O ?
CAL PDZ FP-1: 44*; DYRK1A inh: 13; ARNT TACC3 PPI: -2; CAL PDZ FP-2: 18

Results for C[C@@H]1CN([C@H](C)CO)S(=O)(=O)c2ccc(C3=CCCCC3)cc2O[C@H]1CN(C)Cc1ccccc1F ?
ARNT TACC3 PPI: -1

What do the screens show for `C[C@H](CO)N1C[C@H](C)[C@H](CN(C)Cc2ccc3c(c2)OCO3)Oc2c(NS(=O)(=O)c3ccc(F)cc3)cccc2C1=O`?
ARNT TACC3 PPI: -6

Results for CC(=NNC(=S)N1CC2CCC(CC2)C1)c1ccncn1 ?
CAL PDZ FP-1: -3; ARNT TACC3 PPI: 58*; CAL PDZ FP-2: -1

What do the screens show for `c1ccc(-n2nnnc2SCc2ccccn2)cc1`?
CAL PDZ FP-1: -1; DYRK1A inh: 19; ARNT TACC3 PPI: -9; CAL PDZ FP-2: -2

Results for O=C(NCc1ccccc1)c1ccc2c(c1)S(=O)(=O)c1cc(Cl)ccc1C2=O ?
CAL PDZ FP-1: -5; DYRK1A inh: 4; ARNT TACC3 PPI: -2; CAL PDZ FP-2: 0

Results for C[C@H](CO)N1C[C@H](C)[C@H](CN(C)C)Oc2ccc(NC(=O)C3CCCCC3)cc2CC1=O ?
ARNT TACC3 PPI: -3

What do the screens show for `C[C@H]1CN([C@@H](C)CO)C(=O)Cc2cc(NC(=O)C3CCCCC3)ccc2O[C@@H]1CN(C)C(=O)NC1CCCCC1`?
ARNT TACC3 PPI: -5

How did Cc1c(CC(=O)O)c(=O)oc2cc3occ(-c4ccccc4)c3cc12 do in these assays?
CAL PDZ FP-1: -8; DYRK1A inh: 1; ARNT TACC3 PPI: -10; CAL PDZ FP-2: -2

How did S=c1[nH]nc(-c2ccccn2)n1/N=C/c1cccs1 do in these assays?
DYRK1A inh: 1; ARNT TACC3 PPI: 59*; CAL PDZ FP-2: -1

Results for O=C(Nc1ccc(F)cc1)c1nc[nH]c1C(=O)O ?
CAL PDZ FP-1: 28; DYRK1A inh: 8; ARNT TACC3 PPI: 54*; CAL PDZ FP-2: 0

Results for COc1cc2nc(Nc3ccc(C)c(C)c3)nc(N)c2cc1OC ?
CAL PDZ FP-1: -3; DYRK1A inh: 2; ARNT TACC3 PPI: 50*; CAL PDZ FP-2: 2

How did O=C(O)c1[nH]c2ccccc2c1C(c1ccccc1)c1c(C(=O)O)[nH]c2ccccc12 do in these assays?
CAL PDZ FP-1: 56*; DYRK1A inh: -10; ARNT TACC3 PPI: -2; CAL PDZ FP-2: 45*

Results for COc1ccccc1S(=O)(=O)N[C@@H]1C=C[C@H](CC(=O)NCc2cc(F)cc(F)c2)O[C@@H]1CO ?
ARNT TACC3 PPI: -5

Results for COc1cccc(/C=N/NC(=O)C(=O)N2CCCC2)c1O ?
CAL PDZ FP-1: -2; DYRK1A inh: -1; ARNT TACC3 PPI: 68*; CAL PDZ FP-2: -2

Results for C[C@H](CO)N1C[C@H](C)[C@H](CN(C)Cc2ccc(C(=O)O)cc2)OCCCC[C@H](C)Oc2ccc(NC(=O)c3ccccc3)cc2C1=O ?
ARNT TACC3 PPI: -8

What do the screens show for `Cc1ccc(/C=C2/Sc3ccccc3N(CC(=O)NCC3CCCO3)C2=O)cc1` (configuration not stated)?
CAL PDZ FP-1: 184*; DYRK1A inh: 4; ARNT TACC3 PPI: 3; CAL PDZ FP-2: -1

How did CN1c2ccc(C#Cc3cccnc3)cc2[C@H]2[C@H](CCN2S(=O)(=O)c2cccc(F)c2)[C@@H]1CO do in these assays?
ARNT TACC3 PPI: -7

What do the screens show for `N#Cc1c(N)nc2c3c(sc(=N)c2c1N)NC(=O)CC3c1ccccc1` (configuration not stated)?
CAL PDZ FP-1: 1; DYRK1A inh: 10; ARNT TACC3 PPI: -1; CAL PDZ FP-2: 0

How did COc1ccc(CN(C)C[C@H]2Oc3c(NS(=O)(=O)c4ccc(OC)cc4)cccc3C(=O)N([C@@H](C)CO)C[C@H]2C)cc1 do in these assays?
ARNT TACC3 PPI: -7

How did CCOCCCNC(=O)CCCOc1ccccc1 do in these assays?
CAL PDZ FP-1: 70*; DYRK1A inh: 3; ARNT TACC3 PPI: -5; CAL PDZ FP-2: -1

How did CC(C)NC(=O)Nc1ccc2c(c1)C(=O)N([C@@H](C)CO)C[C@@H](C)[C@@H](CN(C)C)OCCCC[C@@H](C)O2 do in these assays?
ARNT TACC3 PPI: -5

What do the screens show for `O=c1nc2ccccc2c(NS(=O)(=O)c2ccccc2)n1-c1ccccc1`?
CAL PDZ FP-1: 36*; DYRK1A inh: 3; ARNT TACC3 PPI: -6; CAL PDZ FP-2: -3

What do the screens show for `COc1ccc(S(=O)(=O)Nc2cccc3c2O[C@@H](CN(C)S(=O)(=O)c2cccs2)[C@@H](C)CN([C@@H](C)CO)C3=O)cc1`?
ARNT TACC3 PPI: -1

What do the screens show for `COc1ccc(S(=O)(=O)N(C)C[C@H]2Oc3ccc(NC(=O)c4ccncc4)cc3CC(=O)N([C@@H](C)CO)C[C@@H]2C)cc1`?
ARNT TACC3 PPI: -7

What do the screens show for `Cc1ccc2nc(N3CCN(Cc4nnnn4C4CCCC4)CC3)c(C#N)cc2c1`?
CAL PDZ FP-1: 55*; DYRK1A inh: 5; ARNT TACC3 PPI: -11; CAL PDZ FP-2: -2

How did O=C(O)CNC(=O)CC1S/C(=N/N=C2/NC(=O)CS2)NC1=O (configuration not stated) do in these assays?
CAL PDZ FP-1: 1; DYRK1A inh: -6; ARNT TACC3 PPI: 58*; CAL PDZ FP-2: -2

How did O=[N+]([O-])c1ccc(Oc2cccc3cccnc23)c([N+](=O)[O-])c1 do in these assays?
CAL PDZ FP-1: 1; DYRK1A inh: 0; ARNT TACC3 PPI: active; CAL PDZ FP-2: -1

What do the screens show for `Cc1cccc(OCCCn2c(CO)nc3ccccc32)c1`?
CAL PDZ FP-1: 89*; DYRK1A inh: -1; ARNT TACC3 PPI: -3

How did CCN1CSC(=S)N(Cc2ccccc2)C1 do in these assays?
CAL PDZ FP-1: -3; DYRK1A inh: -8; ARNT TACC3 PPI: 1; CAL PDZ FP-2: -3

What do the screens show for `COCC#Cc1ccc2c(c1)O[C@H](CN(C)CC1CCOCC1)[C@@H](C)CN([C@H](C)CO)S2(=O)=O`?
ARNT TACC3 PPI: -6

What do the screens show for `CCc1nnc(NC(=O)c2cccc(NC(=O)C(C)C)c2)s1`?
CAL PDZ FP-1: 45*; DYRK1A inh: -1; ARNT TACC3 PPI: 2; CAL PDZ FP-2: -1

Results for C[C@@H]1CN([C@@H](C)CO)C(=O)c2cc(C#CCN(C)C)cnc2O[C@H]1CN(C)C(=O)CCN1CCCCC1 ?
ARNT TACC3 PPI: -3
